# Phagocytosis inh = blocks phagocytosis by macrophages | inhibition, % at 5 µM | J774A.1 macrophage IgG-bead phagocytosis, imaging | AID 1029 | 110,000 compounds, 0.07% hits;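 active = inhibition above the mean of the plate negative controls plus 5 SD, cut at about 13% in these data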;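 also: phagocytic index as fraction of beads internalized from green versus red external bead signal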
# Yeast lifespan up = yeast lifespan extension. inhibition of the nicotinamide effect, % at 10 µM. 130,000 compounds, 0.68% hits. S. cerevisiae growth with nicotinamide, OD615; deaD strain in restrictive glucose medium. AID 775;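 active = inhibition above a set limit, placed 3 SD over the median of all compounds, cut at about 26% in these data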
#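 Buffer or medium: CSMM-D glucose medium, restrictive; test system: modified budding yeast, DeaD strain; compound: single dose 10 µM compound, 0.25% DMSO; schedule: culture preincubation 4 h, compound exposure 48 h, both 30 °C; detection: optical density (absorbance) at 615 nm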
# RAM network inh = blocks the yeast RAM network | 190,000 compounds, 1.8% hits | inhibition, % at 50 µM | S. cerevisiae dse1pr::URA3 reporter, 5-FOA growth OD615, 2 d; analog-sensitive cbk1-as2 kinase mutant strain | AID 868;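 active = inhibition above a set limit, 3 SD over mean compound inhibition, cut at about 8.4% in these data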;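 also: inhibition rescues growth on 5-FOA so higher OD means more RAM inhibition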
# BB579 growth dn = reduces growth of yeast BB579 in restrictive medium. S. cerevisiae BB579 growth, OD615, 48 h. inhibition, % at 10 µM. 140,000 compounds, 0.51% hits. AID 804;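 active = inhibition above a set limit, 3 SD over the mean compound inhibition, cut at about 44% in these data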
#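 System: DeaD yeast strain BB579; buffer or medium: CSMM-D dextrose restrictive medium; technique: OD at 615 nm; schedule: 4 h cell preincubation, 48 h compound exposure, 30 °C humidified; doses: single 10 µM dose; controls: amphotericin B 10 µg/mL, positive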
# Measles CPE = protection of cells from measles virus; Measles virus-infected cells, CPE protection, absorbance; protection (pct of control), % at 4 µM; 140,000 compounds, 1.5% hits; AID 841; in the data active = protection mostly above about 24%, no sharp cut-off; inactive = mostly below about 26%
# A number is an active result; i = inactive; nt = not tested or not shown. Only some compounds are listed: those with a hit (about 3.6% of all), similar ones and a draw of the others.
SMILES,Phagocytosis inh,Yeast lifespan up,RAM network inh,BB579 growth dn,Measles CPE
CCCCCCCCC(=O)NNC(=O)c1c(O)c2ccccc2n(CCC)c1=O,nt,nt,8.8,nt,nt
Cc1ccc(S(=O)(=O)N(CC(=O)Nc2ccccc2C(=O)O)c2ccccc2C)cc1,nt,nt,8.7,nt,nt
Cn1c(O)c(N=Nc2nc(-c3ccccc3)cs2)c2ccccc21,i,i,i,i,i
C=C(C)COc1ccc(-c2[nH]ncc2-c2ccc(Br)cc2)c(O)c1,i,i,i,69,i
CC(=O)Nc1ccc(N(C)S(C)(=O)=O)cc1,i,i,i,i,39
COc1cc(/C=C2\C(=O)ON=C2c2ccccc2)cc(OC)c1OC,nt,i,i,48,i
O=C(CN1CCC(n2nnc3cc(C(F)(F)F)ccc32)CC1)N1CCc2ccccc21,i,40,i,i,i
N#CCCn1cc(C(=O)Nc2ccc(C(=O)O)cc2)c(-c2cccs2)n1,nt,nt,i,nt,nt
COc1cc2[nH]c(=O)n(CCC(=O)NCc3cccnc3)c(=O)c2cc1OC,i,i,i,i,67
O=C(NC1CCCCCC1)C1CCN(S(=O)(=O)c2cccc3cccnc23)CC1,i,i,i,i,i
CC1CC/C(=C\c2ccc3c(c2)OCO3)C(=O)/C1=C/c1ccc2c(c1)OCO2 (stereo not given),nt,i,10.0,i,i
C=CCn1cnc2c(c1=O)c1nc3ccccc3nc1n2/N=C/c1cccc(OC)c1OC,i,nt,nt,nt,nt
O=C(Nc1ccc2nc[nH]c2c1)c1ccco1,i,i,i,i,52.7
CC(=O)Nc1cccc(-c2nnc(SCc3ccccc3C#N)n2C)c1,i,i,i,i,i
COc1cccc(CN(C)C(=O)c2cc(COc3ccc4ncccc4c3)on2)c1,nt,nt,i,nt,nt
O=C(NNS(=O)(=O)c1ccc2ccccc2c1)NC1CCCCC1,i,i,i,i,52
CC(=O)NCCn1c(SCC(=O)NCCC(C)C)nc2ccccc2c1=O,nt,i,i,i,60
COc1nccnc1NS(=O)(=O)c1ccc(NC(=S)NC(=O)c2ccc(F)cc2)cc1,i,i,i,i,34
CC(C)c1ccc(/C=C/C(=O)NCCCc2ccccc2)cc1,nt,i,8.6,i,i
CSc1nc(-c2ccc(Cl)cc2)nn1C(=O)c1ccco1,i,i,i,i,51.6
CCCCN(C)CCNC(=O)CCNC(=O)Cn1ccc2ccccc2c1=O,nt,nt,i,nt,nt
COc1ccc2[nH]c3nc(SCc4nnc(-c5ccc(C)cc5)o4)nnc3c2c1,i,i,i,i,nt
CC(C)c1cc[n+](-c2nc([O-])sc2C=O)cc1,i,31,i,i,i
O=C(NCc1ccccc1Cl)c1ccccc1CCc1ccccc1,i,32,i,i,i
O=C(CCl)Nc1ccccc1Sc1ccccc1,i,i,i,i,46
SMILES,Phagocytosis inh,Yeast lifespan up,RAM network inh,BB579 growth dn,Measles CPE
N=c1c2c(-c3ccccc3)c(-c3ccccc3)n(Cc3ccco3)c2ncn1CCCN1CCOCC1,nt,nt,i,nt,nt
Cc1nonc1OCCn1c([N+](=O)[O-])cnc1C,nt,nt,i,nt,nt
O=C1OC(c2ccc(Br)cc2)=N/C1=C\c1ccco1,nt,nt,i,nt,nt
COC(=O)CSc1nc(C)cc(C(F)(F)F)c1C#N,nt,i,i,i,i
CCCNC(=O)Cn1c(=O)/c(=C\c2ccc(-c3cccc([N+](=O)[O-])c3)o2)s/c1=C\C(=O)C(C)(C)C,i,i,9.4,i,i
COc1ccc(C(O)c2nccc3cc(OC)c(OC)cc23)cc1OC (stereo not given),nt,nt,i,nt,nt
O=C(NC(=S)Nc1ncc(Br)cc1Br)c1cncc(Br)c1,i,i,i,i,40
COC(=O)COc1ccc2c(-c3ccc(OC)cc3)cc(=O)oc2c1,i,i,i,i,i
O=c1[nH]c2ccccc2c2nc3ccccn3c12,i,i,i,80,i
N/C(=N\NC(=O)c1sccc1OCc1ccc(Cl)cc1Cl)c1ccccn1,nt,nt,8.7,nt,nt
COc1cccc(NC(=O)Nc2ccccc2C(N)=O)c1,nt,nt,i,nt,nt
Cc1c(NC(=O)c2ccc(F)cc2)c(=O)n(-c2ccccc2)n1C,i,i,i,i,i
O=C1CSC(=S)N1c1cccnc1,i,i,i,44,i
Nc1oc2ccccc2c(=O)c1C=O,i,i,i,i,i
COc1ccccc1NC(=O)c1c(Nc2ccccc2C)sc(C(=O)Nc2cccc(Cl)c2)c1N,i,i,i,i,i
